Source: PubChem BioAssay
Activity calls are given as the source filed them.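 The calls were made as follows, unless noted: active = viability at or under a set limit in both replicates, limit being median viability minus 3 SD (cut at about 48% in these data, passing the limit was not always enough); inconclusive = at or under the limit in just one replicate; inactive = at or above the limit in both replicates.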

What was measured:
[1] = reducers of endogenous Her2 protein level, primary screen, SKBR3 breast tumor cells, AlphaScreen, ATP viability (AID 461;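 active = Her2 level under about 52% in both replicate screens, with viability over 70% of control, limit read from the data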;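 as to Her2 level: lower value means less Her2 protein in the cells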;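 as to viability: percent of carrier control wells set as 100% viability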); settings: 18-24 h, measured here: SKBR3 viability, ATP luminescence, at 10 µM
[2] = target: Receptor tyrosine-protein kinase erbB-2 (Homo sapiens) (UniProt P04626); assay: as above; settings: 18-24 h, at 10 µM, stronger effect = lower value
[3] = SK-BR-3 cell growth inhibitors, pilot screen, 24 h, human (AID 572;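 active = viability at or below 10% of carrier control in both of two separate runs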;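 also: compound exposure lasted between 18 and 24 h rather than exactly 24 h; 100% = carrier-treated control wells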); settings: SK-BR-3 viability, CellTiter-Glo luminescence, at 10 µM, stronger effect = lower value
[4] = HUVEC growth inhibition – cell-based, human, primary screen (AID 575;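 active = viability at or below 30% in both replicate assays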;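 also: 100% = median of untreated cell wells with 0.1% DMSO on each plate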); settings: HUVEC proliferation, CellTiter-Glo luminescence, 72 h; at 10 µM; stronger effect = lower value
Procedure, shortened: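 Timing: 72 h treatment at 37 °C; material: HUVEC primary cells; technique: CellTiter-Glo luminescence measuring cellular ATP; controls: vehicle and MePR control wells; measure: percent of median DMSO-control luminescence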

[5] = growth inhibitors of H69AR lung tumor, primary screen, human, duplicate replicates (AID 580); settings: H69AR lung tumor cells viability, ATP luminescence, 72 h; at 10 µM; stronger effect = lower value;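 also: 100% = mean luminescence of untreated wells and 0% = no signal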
[6] = reversal of MRP1-mediated doxorubicin resistance, pilot screen, H69AR cells, doxorubicin co-treatment (AID 601;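 active = viability loss from added drug above about 55%, and viability with drug at most 40%, in both replicates, limit read from the data, passing the limit was not always enough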); settings: CellTiter-Glo, 72 h, at 10 µM; for differential viability (reversal): stronger effect = higher value
[7] = 384-well plate pilot, post-Golgi transport modulator project, inhibition of yeast transport mutant growth (AID 636; in the data active = inhibition above about 31%); settings: absorbance 615 nm, about 18 h, stronger effect = higher value
[8] = growth suppression of yeast trafficking mutant, preliminary HTS, modulators of trafficking downstream of Golgi apparatus project, 1536-format plate, OD 615 nm (AID 637; in the data active = inhibition above about 30%); settings: yeast transport mutant growth, absorbance 615 nm, 18 h; stronger effect = higher value
[9] = H69AR cells + 2 uM doxorubicin, measured here: viability with 2 uM doxorubicin, stronger effect = lower value
[10] = H69AR cells, compound alone cytotoxicity

Sequence of Receptor tyrosine-protein kinase erbB-2 (Homo sapiens) (P04626 whole entry, looked up): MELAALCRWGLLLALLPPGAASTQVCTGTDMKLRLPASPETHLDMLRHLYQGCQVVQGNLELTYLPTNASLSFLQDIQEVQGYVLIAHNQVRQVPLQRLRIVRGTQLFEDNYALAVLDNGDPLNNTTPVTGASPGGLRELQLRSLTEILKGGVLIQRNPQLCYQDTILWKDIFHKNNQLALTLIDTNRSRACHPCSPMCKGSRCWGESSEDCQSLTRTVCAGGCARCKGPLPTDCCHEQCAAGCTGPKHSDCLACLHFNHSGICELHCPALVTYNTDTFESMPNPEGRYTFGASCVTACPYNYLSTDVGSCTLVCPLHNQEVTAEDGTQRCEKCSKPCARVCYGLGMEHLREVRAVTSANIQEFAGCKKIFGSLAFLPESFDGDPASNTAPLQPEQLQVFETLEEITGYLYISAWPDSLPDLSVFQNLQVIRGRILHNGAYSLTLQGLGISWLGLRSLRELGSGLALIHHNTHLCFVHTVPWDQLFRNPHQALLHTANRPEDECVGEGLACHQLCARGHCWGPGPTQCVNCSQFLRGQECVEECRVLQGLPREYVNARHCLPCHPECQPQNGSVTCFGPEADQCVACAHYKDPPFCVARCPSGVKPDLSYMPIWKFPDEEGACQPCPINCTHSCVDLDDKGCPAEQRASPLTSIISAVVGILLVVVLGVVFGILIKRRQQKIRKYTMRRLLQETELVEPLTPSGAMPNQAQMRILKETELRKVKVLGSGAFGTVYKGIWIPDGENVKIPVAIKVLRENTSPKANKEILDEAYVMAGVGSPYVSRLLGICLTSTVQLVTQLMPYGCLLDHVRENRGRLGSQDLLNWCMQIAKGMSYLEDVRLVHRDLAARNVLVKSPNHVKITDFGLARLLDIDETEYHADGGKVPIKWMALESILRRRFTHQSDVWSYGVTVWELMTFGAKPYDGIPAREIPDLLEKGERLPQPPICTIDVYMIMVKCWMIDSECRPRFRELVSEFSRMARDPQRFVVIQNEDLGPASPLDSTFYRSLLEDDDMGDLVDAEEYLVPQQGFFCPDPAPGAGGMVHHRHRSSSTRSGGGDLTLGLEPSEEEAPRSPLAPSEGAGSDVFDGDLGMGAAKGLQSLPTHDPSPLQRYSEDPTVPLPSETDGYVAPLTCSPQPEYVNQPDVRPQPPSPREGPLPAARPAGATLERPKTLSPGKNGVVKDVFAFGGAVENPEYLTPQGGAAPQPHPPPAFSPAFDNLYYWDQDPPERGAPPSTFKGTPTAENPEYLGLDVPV

| Compound | viability [1] [%] | Her2 level [2] | viability [3] | viability [4] | viability [5] | differential viability (reversal) ([6]; H69AR cells + 2 uM doxorubicin) | viability [6, 9] [%] | viability [6, 10] [%] | inhibition [7] | inhibition [8] |
| --- | --- | --- | --- | --- | --- | --- | --- | --- | --- | --- |
| CCOC(=O)CNc1ccc2c(c1)OCO2 | 88 | 90% (inactive) | 88% (inactive) | 76.6% (inactive) | 98.7% (inactive) | 13.2% (inactive) | 85.6 | 98.7 | -5% (inactive) | -2.3% (inactive) |
| CCC(=O)N1CCNC(=O)C1CC(=O)Nc1ccc(C)c(Cl)c1 (stereo not given) | 97 | 122% (inactive) | 97% (inactive) | 94.2% (inactive) | 95.8% (inactive) | 4.98% (inactive) | 90.8 | 95.8 | -2.8% (inactive) | -0.48% (inactive) |
| O=C(NCCCN1CCN(CCCNC(=O)c2ccc(F)cc2)CC1)c1ccc(F)cc1 | 92.5 | 98% (inactive) | 92.5% (inactive) | 89.9% (inactive) | 94.6% (inactive) | 4.58% (inactive) | 90 | 94.6 | -4.67% (inactive) | 0.81% (inactive) |
| Cc1c(C(=O)NCc2cccnc2)sc2ncn(CC(=O)N3CCCCC3C)c(=O)c12 (stereo not given) | 98 | 88.5% (inactive) | 98% (inactive) | 102% (inactive) | 97% (inactive) | 1.24% (inactive) | 95.8 | 97 | -0.79% (inactive) | 1.61% (inactive) |
| Cc1ccc2cc(C(c3nnnn3CC3CCCO3)N3CCCC4(CCCCC4)C3)c(=O)[nH]c2c1 (stereo not given) | 107 | 92.5% (inactive) | 107% (inactive) | 97.9% (inactive) | 85.1% (inactive) | -8.48% (inactive) | 93.6 | 85.1 | -7.27% (inactive) | 0% (inactive) |
| Cc1cc(-c2ccccc2)nc2cc(C(=O)NCCCn3ccnc3)nn12 | 104 | 103% (inactive) | 104% (inactive) | 98.8% (inactive) | 88.2% (inactive) | 8.86% (inactive) | 79.3 | 88.2 | -6.13% (inactive) | -1.45% (inactive) |
| Oc1ccccc1C1=Nc2nc3ccccc3n2C(c2ccccc2)C1 (stereo not given) | 75.5 | 86.5% (inactive) | 75.5% (inactive) | 103% (inactive) | 65% (inactive) | -12.7% (inactive) | 77.7 | 65 | -7.24% (inactive) | -1.15% (inactive) |
| COc1ccc(C(=O)NCc2nnc(SCC(=O)Nc3cc(C)cc(C)c3)o2)cc1OC | 89.5 | 102% (inactive) | 89.5% (inactive) | 99.6% (inactive) | 89.3% (inactive) | 7.32% (inactive) | 82 | 89.3 | 0.13% (inactive) | 1.33% (inactive) |
| CCCCNc1cc(C)oc(=O)c1C(C)=O | 94.5 | 107% (inactive) | 94.5% (inactive) | 105% (inactive) | 97.9% (inactive) | 7% (inactive) | 90.9 | 97.9 | -4.86% (inactive) | 3.28% (inactive) |
| CCCCCC(=O)N1CC2(CC)CN(C(=O)CCCCC)CC(CC)(C1)C2=O | 89 | 124% (inactive) | 89% (inactive) | 91.7% (inactive) | 83.3% (inactive) | -6.35% (inactive) | 89.7 | 83.3 | 0.51% (inactive) | -7.33% (inactive) |
| CCn1c(SCC(=O)NCc2ccco2)nc2c(c1=O)SC(C)C2 (stereo not given) | 95 | 91% (inactive) | 95% (inactive) | 103% (inactive) | 91.3% (inactive) | -0.41% (inactive) | 91.7 | 91.3 | -4.4% (inactive) | -0.98% (inactive) |
| CCOC(=O)c1cc2n(n1)C(C(F)(F)C(F)(F)F)CC(C)N2 (stereo not given) | 92 | 93.5% (inactive) | 92% (inactive) | 105% (inactive) | 97.3% (inactive) | 4.36% (inactive) | 93 | 97.3 | -3.73% (inactive) | -0.32% (inactive) |
| O=C(COC(=O)C1=COCCO1)Nc1ccccc1Oc1ccccc1 | 113 | 95% (inactive) | 113% (inactive) | 97.8% (inactive) | 93.8% (inactive) | 5.48% (inactive) | 88.3 | 93.8 | -7.37% (inactive) | -1.64% (inactive) |
| CCC(C)(C)NC(=O)CN(Cc1ccc2c(c1)OCO2)C(=O)CCC(=O)Nc1ccccn1 | 132 | 118% (inactive) | 132% (inactive) | 105% (inactive) | 92.5% (inactive) | 2.38% (inactive) | 90.1 | 92.5 | -5.06% (inactive) | -2.3% (inactive) |
| Cc1ccc(-n2c(Cc3cccn3C)nnc2SCC(=O)NCc2ccc3c(c2)OCO3)cc1 | 97.5 | 89% (inactive) | 97.5% (inactive) | 88.2% (inactive) | 85.8% (inactive) | 5.04% (inactive) | 80.7 | 85.8 | -5.07% (inactive) | -4.59% (inactive) |
| O=C(CCCCC(=O)NCc1cccs1)NCc1cccs1 | 95.5 | 106% (inactive) | 95.5% (inactive) | 99.7% (inactive) | 97.8% (inactive) | 0.77% (inactive) | 97 | 97.8 | 1.2% (inactive) | -7.42% (inactive) |

| Compound | viability [1] [%] | Her2 level [2] | viability [3] | viability [4] | viability [5] | differential viability (reversal) ([6]; H69AR cells + 2 uM doxorubicin) | viability [6, 9] [%] | viability [6, 10] [%] | inhibition [7] | inhibition [8] |
| --- | --- | --- | --- | --- | --- | --- | --- | --- | --- | --- |
| CCOC(=O)Nc1ccc(OC)cc1S(=O)(=O)N1CCCCC1 | 88.5 | 93% (inactive) | 88.5% (inactive) | 112% (inactive) | 99% (inactive) | 17.7% (inactive) | 81.3 | 99 | -1.84% (inactive) | -1.8% (inactive) |
| CN(C=O)CP(=O)(O)CCN1CCCC1=O | 126 | 121% (inactive) | 126% (inactive) | 104% (inactive) | 99.4% (inactive) | 7.19% (inactive) | 92.2 | 99.4 | -4.47% (inactive) | 0.66% (inactive) |
| c1ccc(Cn2nnnc2CN2CCN(c3ncccn3)CC2)cc1 | 99 | 97.5% (inactive) | 99% (inactive) | 92.1% (inactive) | 100% (inactive) | -0.765% (inactive) | 101 | 100 | -3.47% (inactive) | 0.98% (inactive) |
| CCOC(=O)CSc1nnc([C@H](CC(C)C)NC(=O)OC(C)(C)C)o1 | 109 | 106% (inactive) | 109% (inactive) | 94% (inactive) | 94.6% (inactive) | -0.88% (inactive) | 95.5 | 94.6 | -3.6% (inactive) | -3.71% (inactive) |
| COC(=O)n1c(=S)oc2cc(Cl)ccc21 | 102 | 102% (inactive) | 102% (inactive) | 62.7% (inactive) | 93.6% (inactive) | 3.97% (inactive) | 89.6 | 93.6 | 0.26% (inactive) | 25.6% (inactive) |
| Nc1nc(N2C(=O)C3CC=CCC3C2=O)nn1-c1ccccc1 (stereo not given) | 101 | 130% (inactive) | 101% (inactive) | 105% (inactive) | 98.7% (inactive) | 2.73% (inactive) | 96 | 98.7 | 1.3% (inactive) | -12.2% (inactive) |
| CCOC(=O)N1CCN(C(=O)CSc2nnc(-c3cc(OC)cc(OC)c3)o2)CC1 | 86.5 | 75.5% (inactive) | 86.5% (inactive) | 92.7% (inactive) | 85.7% (inactive) | -3.85% (inactive) | 89.5 | 85.7 | -5.66% (inactive) | -1% (inactive) |
| Cc1sc(NC(=O)CSc2nnc(COc3ccccc3)n2C)c(C#N)c1C | 83 | 75.5% (inactive) | 83% (inactive) | 72.2% (inactive) | 70.3% (inactive) | -3.05% (inactive) | 73.3 | 70.3 | -1.3% (inactive) | -7.3% (inactive) |
| O=C(CCN1C(=O)COc2ccccc21)NCCCN1CCN(c2ccccc2F)CC1 | 105 | 118% (inactive) | 105% (inactive) | 90.6% (inactive) | 84.6% (inactive) | 5.56% (inactive) | 79 | 84.6 | -3.64% (inactive) | -2.5% (inactive) |
| COc1ccc(OC)c(S(=O)(=O)NCCC2=CCCCC2)c1 | 77 | 87.5% (inactive) | 77% (inactive) | 106% (inactive) | 96.6% (inactive) | -5.82% (inactive) | 102 | 96.6 | -6.89% (inactive) | -3.77% (inactive) |
| CCOc1ccc2[nH]c(=O)c(CN(CCOC)C(=O)N3CCOCC3)cc2c1 | 97 | 90% (inactive) | 97% (inactive) | 102% (inactive) | 92.1% (inactive) | -8.59% (inactive) | 101 | 92.1 | -3.33% (inactive) | 4.59% (inactive) |
| Cc1nc2cc(Cl)ccc2n1CCO | 101 | 95.5% (inactive) | 101% (inactive) | 102% (inactive) | 92% (inactive) | 7.68% (inactive) | 84.4 | 92 | -9.86% (inactive) | 0.32% (inactive) |
| O=C1C2CC=CCC2C(=O)N1c1ccc(Cc2ccncc2)cc1 (stereo not given) | 88 | 96.5% (inactive) | 88% (inactive) | 83.8% (inactive) | 100% (inactive) | 2.21% (inactive) | 97.8 | 100 | 0.78% (inactive) | -5.74% (inactive) |
| Nc1nnnn1/N=C/c1ccccn1 | 69 | 108% (inactive) | 69% (inactive) | 114% (inactive) | 97.2% (inactive) | 11% (inactive) | 86.2 | 97.2 | -4.73% (inactive) | 24% (inactive) |
| CCOC(=O)C1CCCN(C(=O)c2ccc3c(=O)n(CCOC)c(=S)[nH]c3c2)C1 (stereo not given) | 94 | 83% (inactive) | 94% (inactive) | 80.6% (inactive) | 88.6% (inactive) | 11.5% (inactive) | 77.1 | 88.6 | -4.8% (inactive) | -0.33% (inactive) |
